Results published in ChEMBL document CHEMBL3779898, “3,3'-OH curcumin causes apoptosis in HepG2 cells through ROS-mediated pathway” (Eur J Med Chem, 2016).

Columns and labels:
[1] = system: HepG2; assay: Cytotoxicity against human HepG2 cells assessed as reduction in cell viability after 48 hrs by MTT assay; format: functional, cell-based; settings: HepG2, 48 h
Procedure, shortened: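 HepG2 seeded at 3×10^3/well, grown 24 h, then exposed to compounds for 48 h. MTT (0.5 mg/mL) added for 4 h, formazan dissolved in DMSO, absorbance read at 570 nm. IC50 = concentration giving 50% loss of viability; mean ± SD of three determinations.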

[2] = system: HepG2; assay: Induction of apoptosis in human HepG2 cells assessed as late apoptotic cells at 5 mM after 24 hrs by Annexin V-FITC/propidium iodide staining based flow cytometry (reference value: 5.4%); format: functional
Procedure, shortened: (§1)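 HepG2 plated at 5×10^5/well, grown 24 h, then treated 24 h; where indicated, 1 h pretreatment with 5 mM GSH or NAC. Cells stained with Annexin V-FITC/PI; 10,000 cells per sample analysed by flow cytometry into early apoptotic, late apoptotic and necrotic quadrants; triplicate.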

[3] = system: HepG2; assay: Induction of apoptosis in human HepG2 cells assessed as early apoptotic cells at 5 mM after 24 hrs by Annexin V-FITC/propidium iodide staining based flow cytometry (reference value: 2.8%); format: functional; procedure, shortened: as §1
[4] = system: HepG2; assay: Induction of apoptosis in human HepG2 cells assessed as necrotic cells at 5 mM after 24 hrs by Annexin V-FITC/propidium iodide staining based flow cytometry (reference value: 1.6%); format: functional; procedure, shortened: as §1

In the case of `O=C(/C=C/c1ccccc1)CC(=O)/C=C/c1ccccc1`, the IC50 [1] is reported as greater than 200 µM.

`CC(=O)N[C@@H](CS)C(=O)O` [ACETYLCYSTEINE] was tested, and the Activity [2] was 6.6%, the Activity [3] was 2.6% and the Activity [4] was 1.9%.

With `N[C@@H](CCC(=O)N[C@@H](CS)C(=O)NCC(=O)O)C(=O)O` [GLUTATHIONE] the Activity [2] was 5.5%, the Activity [3] was 2.5% and the Activity [4] was 2.1%.
